Data from ChEMBL document CHEMBL1926575, “Synthesis, biological evaluation and molecular modeling of 1,2,3-triazole analogs of combretastatin A-1” (Bioorg Med Chem, 2012).
pIC50: −log10 of the molar value.

Assays:
NCI-H460 = assay: Cytotoxicity against human NCI-H460 cells by alamar blue assay; type: functional, cell-based
MCF7 = assay: Cytotoxicity against human MCF7 cells by alamar blue assay; type: functional, cell-based
CCRF-CEM = assay: Cytotoxicity against human CEM cells by alamar blue assay; type: functional, cell-based
HT-29 = assay: Cytotoxicity against human HT-29 cells by alamar blue assay; type: functional, cell-based
[1] = Cytotoxicity against human fibroblast cells by alamar blue assay; type: cell-based
[2] = Inhibition of angiogenesis in endothelial cells assessed as inhibition of tube formation after 18 hrs by inverted microscopic analysis; type: functional, cell-based; conditions: Endothelial cell
Tubulin = Tubulin (Sus scrofa, UniProt P02554+P02550); assay: Inhibition of porcine brain tubulin polymerization after 60 mins
Procedure, shortened: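 Porcine brain tubulin (50 ul of 11 mg/ml stock) in Mes buffer (0.1 M Mes, 1 mM EGTA, 0.5 mM MgCl2, pH 6.6) with GTP (20 ul of 5 mM stock), plate prechilled 4 °C, drug added in DMSO; A350 recorded at ambient temperature for 60 min against drug blanks. IC50 read graphically as percent of control assembly.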

[3] = Ratio of CA-1 IC50 to compound IC50 for inhibition of angiogenesis in endothelial cells; type: functional, Endothelial cell

Structure (SMILES)	pIC50 [2]	IC50 (Tubulin) [µM]	pIC50 (NCI-H460)	pIC50 (MCF7)	pIC50 (CCRF-CEM)	pIC50 (HT-29)	pIC50 [1]	Ratio IC50 [3]
COc1ccc(-n2nncc2-c2cc(OC)c(OC)c(OC)c2)c(O)c1O	< 5.00	> 20	4.58	< 4.00	< 4.00	4.19	< 4.00	–
COc1ccc(-c2cnnn2-c2cc(OC)c(OC)c(OC)c2)c(O)c1O	–	10.1	–	–	–	–	–	–
COc1cc(-n2nncc2-c2ccc(OC)c([N+](=O)[O-])c2[N+](=O)[O-])cc(OC)c1OC	5.36	> 20	6.15	5.21	4.59	4.92	4.50	–
COc1cc(-n2nncc2-c2ccc3c(c2O)OC(C)(C)O3)cc(OC)c1OC	< 5.00	> 20	4.77	4.33	< 4.00	< 4.00	< 4.00	–
COc1cc(-n2cc(-c3ccc(OC)c([N+](=O)[O-])c3[N+](=O)[O-])nn2)cc(OC)c1OC	< 5.00	–	4.74	< 4.00	< 4.00	< 4.00	< 4.00	–
COc1ccc(-c2cn(-c3cc(OC)c(OC)c(OC)c3)nn2)c(N)c1N	< 5.00	–	4.53	< 4.00	< 4.00	< 4.00	< 4.00	–
COc1ccc(/C=C\c2cc(OC)c(OC)c(OC)c2)cc1O [COMBRETASTATIN A4]	8.00	–	5.36	4.31	< 4.00	6.40	< 4.00	–

Further lines, with some results ahead:

pIC50 [2]	IC50 (Tubulin) [µM]	Structure (SMILES)	pIC50 (NCI-H460)	pIC50 (MCF7)	pIC50 (CCRF-CEM)	pIC50 (HT-29)	pIC50 [1]	Ratio IC50 [3]
6.52	5.2	COc1ccc(-c2cnnn2-c2cc(OC)c(OC)c(OC)c2)c(N)c1N	4.76	4.41	< 4.00	4.76	< 4.00	10
6.52	15.6	COc1ccc(-c2cnnn2-c2cc(OC)c(OC)c(OC)c2)c(F)c1F	5.31	4.57	< 4.00	5.72	< 4.00	10
5.47	17.1	COc1cc(-n2nncc2-c2ccc3c(c2O)OCO3)cc(OC)c1OC	5.13	< 4.00	< 4.00	5.06	< 4.00	–
5.49	3.5	COc1ccc(/C=C\c2cc(OC)c(OC)c(OC)c2)c(O)c1O [COMBRETASTATIN A-1]	5.74	4.12	< 4.00	6.05	< 4.00	–
